Only some compounds are listed: those with a hit (about 4.8% of all), similar ones and a draw of the others.
GRIN3A LBD mod: modulates the human NR3A ligand-binding domain. hit rate 2.5% among 340,000. NR3A LBD differential scanning fluorimetry, Tm shift; 0% = protein alone, 100% = glycine-bound protein. Tm shift relative to glycine control, % at 25 µM;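 active = melting temperature shift of at least 10% of the positive control shift, at one fixed dose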
PAFAH2 FP inh: inhibitors of human PAFAH2; Q99487; recombinant PAFAH2, FP-rhodamine activity probe, fluorescence polarization; inhibition, % at 3.39 µM; hit rate 0.99% among 340,000;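 active = inhibition above the mean over all tested compounds plus 3 SD, cut at about 30% in these data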;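 also: inhibitors block probe labeling of enzyme so polarization drops; 0% = enzyme with DMSO and 100% = wells lacking PAFAH2 protein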
UCH37 inh: inhibitors of human deubiquitinating enzyme UCH37; Q9Y5K5; purified proteasome/UCH37, Ub-AMC cleavage fluorescence; inhibition, % (concentration not given with the values); hit rate 0.33% among 330,000;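 active = mean inhibition over replicate wells above about 20%, limit read from the data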;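 also: 0% = compound-free wells with enzyme and 100% = wells lacking proteasome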
Target sequence (Q9Y5K5 whole entry, looked up): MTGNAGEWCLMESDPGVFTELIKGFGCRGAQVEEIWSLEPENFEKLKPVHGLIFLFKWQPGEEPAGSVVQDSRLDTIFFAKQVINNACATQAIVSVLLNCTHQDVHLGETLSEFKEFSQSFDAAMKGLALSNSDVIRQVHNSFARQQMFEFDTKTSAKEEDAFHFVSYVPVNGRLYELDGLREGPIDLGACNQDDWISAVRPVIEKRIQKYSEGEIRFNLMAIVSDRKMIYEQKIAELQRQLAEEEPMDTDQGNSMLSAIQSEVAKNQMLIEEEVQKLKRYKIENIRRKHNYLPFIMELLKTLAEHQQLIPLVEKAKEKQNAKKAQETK
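Schedule: 30 min plus 25 min, room temperature / Material: human UCH37 within purified proteasomes / Technique: AMC fluorescence intensity at 355/460 nm / Buffer or medium: pH 7.4 Tris-HCl (50 mM) with ovalbumin, ATP-MgCl2, DTT / Controls: wells without proteasome as full block, compound-free enzyme plus substrate as uninhibited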
pPAFAH FP inh: pPAFAH (human) enzyme inhibition; Q13093; recombinant pPAFAH, FP-rhodamine probe fluorescence polarization; inhibition, % at 3.39 µM; hit rate 1.5% among 330,000; AID 463082;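 active = inhibition above the mean inhibition across the screen plus 3 SD, cut at about 25% in these data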;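 also: inhibitors block binding of the rhodamine activity-based probe so polarization drops; 0% = enzyme with DMSO and 100% = wells lacking pPAFAH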
PAFAH1B3 inh: blocks human PAF acetylhydrolase 1B catalytic subunit 3 | Q15102 | recombinant PAFAH1B3, FP-rhodamine probe, fluorescence polarization | inhibition, % at 3.39 µM | hit rate 0.28% among 340,000 | AID 492972;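 active = inhibition above the screen-wide average of all tested compounds plus 3 SD, cut at about 25% in these data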;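 also: 0% = enzyme with DMSO only and 100% = wells lacking PAFAH1B3 protein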
PAFAH1B2 FP inh: inhibitors of human PAFAH1B2; inhibition, % at 3.39 µM; AID 492953; P68402; recombinant PAFAH1B2, FP-rhodamine activity probe, fluorescence polarization; hit rate 1.2% among 340,000;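 active = inhibition above the mean of all tested compounds plus 3 SD, cut at about 24% in these data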;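 also: 0% = enzyme with DMSO and 100% = wells lacking PAFAH1B2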
Target sequence (P68402 whole entry, looked up): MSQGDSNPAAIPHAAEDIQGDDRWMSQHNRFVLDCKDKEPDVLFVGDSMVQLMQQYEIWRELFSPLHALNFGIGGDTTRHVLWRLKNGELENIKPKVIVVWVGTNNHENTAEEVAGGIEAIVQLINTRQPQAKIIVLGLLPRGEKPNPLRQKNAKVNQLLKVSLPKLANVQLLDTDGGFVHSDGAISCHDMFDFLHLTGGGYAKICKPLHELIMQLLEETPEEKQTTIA
Active calls of the source: *.

Results for Cc1ccc2[nH]c(O)c(N=NC(=O)c3ccc(NS(=O)(=O)c4cccs4)cc3)c2c1 ?
GRIN3A LBD mod: 6.0; PAFAH2 FP inh: 0.2; UCH37 inh: 6.1; pPAFAH FP inh: 26.4*; PAFAH1B3 inh: 10.0; PAFAH1B2 FP inh: 25.9*

How did CCOc1cc(C=NNC(=O)c2ccc(CN3CCOCC3)cc2)ccc1OC do in these assays?
UCH37 inh: 6.2

How did CC(C)c1onc(C(=O)Nc2cccc(Cl)c2)c1[N+](=O)[O-] do in these assays?
GRIN3A LBD mod: 19.9*; PAFAH2 FP inh: 1.9; UCH37 inh: 4.6; pPAFAH FP inh: -3.7; PAFAH1B3 inh: 2.0; PAFAH1B2 FP inh: -3.2

Results for COc1ccc(C(=O)OCc2ccc(C)cc2)cc1S(=O)(=O)N1CCOCC1 ?
GRIN3A LBD mod: 3.9; PAFAH2 FP inh: 11.9; UCH37 inh: 1.2; pPAFAH FP inh: 4.4; PAFAH1B3 inh: 1.3; PAFAH1B2 FP inh: 7.7

Results for Cc1nc(NC(=O)c2ccccc2)sc1-c1csc(Nc2ccc(C(=O)O)cc2)n1 ?
GRIN3A LBD mod: 1.2; PAFAH2 FP inh: 32.2*; UCH37 inh: -9.0; PAFAH1B3 inh: 29.3*; PAFAH1B2 FP inh: 15.8

Results for COc1ccc(/C=C(\C#N)C(=O)NCC2CCCO2)cc1OC (centres undefined) ?
GRIN3A LBD mod: -0.9; PAFAH2 FP inh: 0.3; UCH37 inh: 5.5; pPAFAH FP inh: 0.1; PAFAH1B3 inh: 0.7; PAFAH1B2 FP inh: 1.0

Results for Fc1cccc(NC(=S)Nc2ccc(Br)cc2)c1 ?
GRIN3A LBD mod: 27.3*; PAFAH2 FP inh: -2.5; UCH37 inh: 1.0; pPAFAH FP inh: -5.4; PAFAH1B3 inh: 0.6; PAFAH1B2 FP inh: -2.3

What do the screens show for `CCOc1ccccc1-c1nc2c(s1)CCc1onc(-c3ccc(OC)cc3)c1-2`?
GRIN3A LBD mod: 16.8*; PAFAH2 FP inh: -3.6; UCH37 inh: 1.4; pPAFAH FP inh: 0.1; PAFAH1B3 inh: 6.6; PAFAH1B2 FP inh: -2.2

How did Cc1nc2sccn2c(=O)c1S(=O)(=O)NCC1CCN(Cc2ccccc2Cl)CC1 do in these assays?
GRIN3A LBD mod: 11.9*; PAFAH2 FP inh: -4.1; UCH37 inh: 0.7; pPAFAH FP inh: 3.6; PAFAH1B3 inh: 0.5; PAFAH1B2 FP inh: 3.8

How did COc1ccc(C(=O)NCC2CCCO2)cc1S(=O)(=O)N1CCCc2ccccc21 (centres undefined) do in these assays?
GRIN3A LBD mod: -2.7; PAFAH2 FP inh: 6.3; UCH37 inh: 0.6; pPAFAH FP inh: 5.2; PAFAH1B3 inh: 1.9; PAFAH1B2 FP inh: 0.7

Results for COc1ccc(NC(=O)c2ccc(-c3ccc([N+](=O)[O-])cc3)o2)cc1OC ?
GRIN3A LBD mod: 14.4*; PAFAH2 FP inh: -5.9; UCH37 inh: 7.3; pPAFAH FP inh: 13.5; PAFAH1B3 inh: 6.4; PAFAH1B2 FP inh: 2.6

What do the screens show for `COc1cccc(-n2sc3c(c2=S)-c2cc(OC)ccc2NC3(C)C)c1`?
GRIN3A LBD mod: -8.4; PAFAH2 FP inh: 3.0; UCH37 inh: 5.3; pPAFAH FP inh: 15.9; PAFAH1B3 inh: 3.5; PAFAH1B2 FP inh: 2.5

What do the screens show for `COc1ccccc1C=NNC(=O)c1ccccc1Cl`?
UCH37 inh: 3.5

Results for S=C(NC1CCCCC1)N1CCc2ccccc2C1 ?
GRIN3A LBD mod: 11.1*; PAFAH2 FP inh: 1.4; UCH37 inh: 3.6; pPAFAH FP inh: 4.4; PAFAH1B3 inh: 8.1; PAFAH1B2 FP inh: -3.3

How did O=C(COc1ccc(Cl)cc1)NNC(=O)C(=O)N1CCCCC1 do in these assays?
GRIN3A LBD mod: 2.0; PAFAH2 FP inh: 0.8; UCH37 inh: 1.5; pPAFAH FP inh: 5.3; PAFAH1B3 inh: 0.4; PAFAH1B2 FP inh: 31.2*

Results for Nc1nonc1-n1nnc(C(=O)N/N=C/c2cccc(Cl)c2)c1-c1cccs1 ?
GRIN3A LBD mod: 27.1*; PAFAH2 FP inh: -4.8; pPAFAH FP inh: -1.8; PAFAH1B3 inh: -4.3; PAFAH1B2 FP inh: 3.1

What do the screens show for `CCOC(=O)c1[nH]c(C)c(/C(O)=C2\C(=O)C(=O)N(CCN(C)C)C2c2ccncc2)c1C` (centres undefined)?
GRIN3A LBD mod: 0.1; PAFAH2 FP inh: 2.2; UCH37 inh: 29.2*; pPAFAH FP inh: 0.0; PAFAH1B3 inh: 7.3; PAFAH1B2 FP inh: 0.3

What do the screens show for `CCOc1ccc(C=NOCC(=O)Nc2cc(S(=O)(=O)N3CCOCC3)ccc2OC)cc1`?
UCH37 inh: -3.3

How did O=C(O)c1cccc(NC(=S)NC(NC(=O)c2cccc([N+](=O)[O-])c2)C(Cl)(Cl)Cl)c1 (centres undefined) do in these assays?
GRIN3A LBD mod: -8.6; PAFAH2 FP inh: 3.7; UCH37 inh: 0.1; pPAFAH FP inh: 2.2; PAFAH1B3 inh: -2.4; PAFAH1B2 FP inh: -0.9

How did CC1(NC(=S)Nc2ccc3ccccc3c2)CCS(=O)(=O)C1 (centres undefined) do in these assays?
GRIN3A LBD mod: -1.7; PAFAH2 FP inh: -3.4; UCH37 inh: 1.3; pPAFAH FP inh: 6.0; PAFAH1B3 inh: 7.5; PAFAH1B2 FP inh: 6.7

Results for O=c1cc(CSc2ccc(S(=O)(=O)N3CCCCC3)cn2)nc2sccn12 ?
GRIN3A LBD mod: 2.7; PAFAH2 FP inh: 5.7; UCH37 inh: -1.7; pPAFAH FP inh: 9.7; PAFAH1B3 inh: 9.0; PAFAH1B2 FP inh: 25.0*

What do the screens show for `COc1cc(Cl)ccc1OCc1cc(C(=O)N(C)Cc2nnc(C)o2)no1`?
GRIN3A LBD mod: 10.3*; PAFAH2 FP inh: 2.6; UCH37 inh: 1.3; pPAFAH FP inh: 2.2; PAFAH1B3 inh: -3.3; PAFAH1B2 FP inh: 1.7

What do the screens show for `CC(=NNC(=O)c1ccncc1)c1cccc(NC(=O)c2ccc(C(C)(C)C)cc2)c1`?
UCH37 inh: 4.7

What do the screens show for `COCCCNC(=S)NN=Cc1ccc(O)cc1`?
UCH37 inh: 4.6

How did COc1ccc(NC(=O)Nc2cc(F)ccc2C)cc1 do in these assays?
GRIN3A LBD mod: 6.8; PAFAH2 FP inh: 2.0; UCH37 inh: 4.8; pPAFAH FP inh: 4.0; PAFAH1B3 inh: 8.9; PAFAH1B2 FP inh: 1.2

How did O/N=C/c1ccccc1Oc1ccc(Cl)cc1 do in these assays?
GRIN3A LBD mod: -0.8; PAFAH2 FP inh: -7.7; pPAFAH FP inh: 0.3; PAFAH1B3 inh: 5.5; PAFAH1B2 FP inh: 5.0

What do the screens show for `O=C(O)c1ccc(-c2ccc(/C=c3/sc4nc5ccccc5n4c3=O)o2)cc1Cl`?
GRIN3A LBD mod: 7.7; PAFAH2 FP inh: 23.4; pPAFAH FP inh: 26.7*; PAFAH1B3 inh: 25.9*; PAFAH1B2 FP inh: 14.6

What do the screens show for `Cc1ccc(C(C)C)cc1NC(=O)Nc1ccc([N+](=O)[O-])cc1`?
GRIN3A LBD mod: 25.1*; PAFAH2 FP inh: -12.2; pPAFAH FP inh: -14.1; PAFAH1B3 inh: -0.9; PAFAH1B2 FP inh: 4.2

How did CC1=C(/C=C/C(C)=C/C=C/C(C)=C\C(=O)O)C(C)(C)CCC1 do in these assays?
GRIN3A LBD mod: 2.8; PAFAH2 FP inh: 4.1; UCH37 inh: 18.9; pPAFAH FP inh: 27.6*; PAFAH1B3 inh: -0.2; PAFAH1B2 FP inh: 8.7

What do the screens show for `CC(Sc1ccc(S(=O)(=O)N2CCN(C)CC2)cn1)C(=O)Nc1cccc(Cl)c1Cl` (centres undefined)?
GRIN3A LBD mod: 1.2; PAFAH2 FP inh: 3.9; PAFAH1B3 inh: 3.4; PAFAH1B2 FP inh: 6.3

What do the screens show for `CCOC(=O)C1CCCN(S(=O)(=O)c2ccc(S(=O)(=O)N3CCCC3)cc2)C1` (centres undefined)?
GRIN3A LBD mod: 0.8; PAFAH2 FP inh: 14.8; pPAFAH FP inh: -5.3; PAFAH1B3 inh: 6.9; PAFAH1B2 FP inh: -3.5

What do the screens show for `CCC(=O)Nc1ccc(C(C)=NNC(=O)c2c(Br)c(C)nn2C)cc1`?
UCH37 inh: 3.2

Results for Cc1ccc(C(=O)c2c(C)oc3c2C(=O)C(=O)c2ccccc2-3)cc1 ?
GRIN3A LBD mod: -0.1; PAFAH2 FP inh: 13.4; UCH37 inh: 42.2*; pPAFAH FP inh: 26.0*; PAFAH1B3 inh: 7.1; PAFAH1B2 FP inh: 4.1

Screens (PubChem BioAssay)
